The test system of one assay is MT ATP synthase. To be noted: cited from earlier work.
A further assay addresses AB ATP synthase (UniProt A3M139+B2I0Z6). The format is biochemical, Acinetobacter baumannii. The conditions noted are these: for Inhibition of AB ATP synthase (in words): even at high / highest concentrations tested.
The target in another assay is PA ATP synthase (Pseudomonas aeruginosa, UniProt Q9HT14+Q9HT15). In words: biochemical. The conditions noted are these: for Inhibition of PA ATP synthase (in words): even at high / highest concentrations tested.
The subject of the next assay is PA 2108 (MDR). In words: Broth microdilution antibacterial activity. The format is cell-based, Pseudomonas aeruginosa. The conditions noted are these: for MIC: Pseudomonas aeruginosa; for Antibacterial activity against PA (in words): highest concentration tested.
A further assay relates to AB 17978. The assay can be described thus: Broth microdilution antibacterial activity. The format is cell-based. The conditions noted are these: Acinetobacter baumannii, read-out: MIC AB 17978.
The subject of another assay is AB (17978 and 1605). The assay can be described thus: Broth microdilution antibacterial activity, AB strains summarised in the text. The class given is cell-based, Acinetobacter baumannii. To be noted: for Antibacterial activity against AB strains (in words): highest concentration tested; for MIC: Acinetobacter baumannii, read-out: MICs against AB, one or both strains tested. A general note: In broth dilution the organism is exposed to a series of concentrations in liquid medium.

For a further assay, the system named is AB 1605 (MDR). The assay can be described thus: Broth microdilution antibacterial activity. The class given is cell-based. The conditions noted are these: Acinetobacter baumannii, read-out: MIC AB 1605 (MDR).
In the next assay the test system is PA ETC. The assay can be described thus: Inhibition of NADH-driven H+ pumping of the ETC in PA inverted vesicles. The class given is biochemical, Pseudomonas aeruginosa. The method in brief: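 Inverted inner-membrane vesicles came from P. aeruginosa ATCC 9027 (LB, 37°C, 150 rpm, late exponential). Cells were homogenizer-lysed in Tris-HCl pH 7.5/MgCl2/glycerol buffer, cleared at 9,000 x g, and vesicles pelleted at 169,000 x g. Assay used vesicles at 0.5 mg/mL in HEPES/300 mM KCl pH 7.5 with ACMA and test compound in DMSO. NADH to 0.8 mM started pumping; nigericin stopped it. Fluorescence Ex 415/Em 485 nm; percent quenching normalized to no-inhibitor control.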

SMILES strings stand for the structures. In brackets after ≈: the same amount, converted by molar mass. Where two headings read alike, the source gives them in different places.

As to `COc1nc2ccc(Br)cc2cc1[C@@H](c1ccccc1)[C@@](O)(CCN(C)C)c1cccc2ccccc12` [BDQ, bedaquiline, reference compound], the “Potency against MT ATP synthase (in words)” value with MT ATP synthase is recorded as “nanomolar potency”. Further, the “Inhibition of AB ATP synthase (in words)” value on AB ATP synthase was “does not fully inhibit”. Further, the “Inhibition of PA ATP synthase (in words)” value on PA ATP synthase was “does not fully inhibit”.

Turning to `O=C(N[C@H](CO)[C@H](O)c1ccc([N+](=O)[O-])cc1)C(Cl)Cl` [Chloramphenicol, reference compound], the MIC in the assay on PA 2108 (MDR) (read-out: MIC PA 2108 (MDR)) and with AB 17978 was 64 µg/mL (≈ 198 µM) in each case.

On to `c1ccc(CSc2nc3ccccc3cc2CNCc2ccc(N3CCCCC3)cc2)cc1` [WSA248, 1‐(2‐(benzylthio)quinolin‐3‐yl)‐N‐(4‐(piperidin‐1‐yl)benzyl)methanamine], for which the MIC with PA 2108 (MDR) (read-out: MIC PA 2108 (MDR)), in the assay with AB 17978 and with AB 1605 (MDR) was > 128 µg/mL each time. Also, the “Antibacterial activity against PA (in words)” value in the assay with PA 2108 (MDR) is “inactive”. The “Antibacterial activity against AB strains (in words)” value in the assay with AB (17978 and 1605) is “inactive”. Besides, on AB ATP synthase, the “Inhibition of AB ATP synthase (in words)” value was “no significant inhibition”. Besides, the “Inhibition of PA ATP synthase (in words)” value at PA ATP synthase is “no significant inhibition”.

Consider `c1ccc(CSc2nc3ccccc3cc2CNCc2ccc(CN3CCCC3)cc2)cc1` [WSA249, 1‐(2‐(benzylthio)quinolin‐3‐yl)‐N‐(4‐(pyrrolidin‐1‐ylmethyl)benzyl)methanamine], for which the MIC in the assay with PA 2108 (MDR) (read-out: MIC PA 2108 (MDR)) was 16 µg/mL (≈ 35.3 µM); in the assay with PA 2108 (MDR) (read-out: MIC against MDR PA), 16 µg/mL (≈ 35.3 µM); in the assay with AB 17978, 32 µg/mL (≈ 70.5 µM); in the assay on AB 1605 (MDR), 64 µg/mL (≈ 141 µM).

In the case of `CN1CCN(CCNCc2cc3ccccc3nc2SCc2ccccc2)CC1` [WSA250, N‐((2‐(benzylthio)quinolin‐3‐yl)methyl)‐2‐(4‐methylpiperazin‐1‐yl)ethan‐1‐amine], the MIC amounted to 64 µg/mL (≈ 157 µM) in the assay on PA 2108 (MDR) (read-out: MIC PA 2108 (MDR)), 64 µg/mL (≈ 157 µM) in the assay with AB 17978 and 128 µg/mL (≈ 315 µM) with AB 1605 (MDR).

In the case of `CCN1CCC(CCNCc2cc3cc(OC)c(OC)c(OC)c3nc2SCc2ccccc2)CC1` [WSA251, N‐((2‐(benzylthio)‐6,7,8‐trimethoxyquinolin‐3‐yl)methyl)‐2‐(1‐ethylpiperidin‐4‐yl)ethan‐1‐amine], the “Fold less potent than WSA236 against PA (antibacterial)” value with PA 2108 (MDR) (MIC comparison) is 4 fold. Besides, the MIC in the assay on PA 2108 (MDR) (read-out: MIC PA 2108 (MDR)) was 128 µg/mL (≈ 251 µM); in the assay with AB 17978, 128 µg/mL (≈ 251 µM); in the assay with AB 1605 (MDR), > 128 µg/mL. Moreover, the “Fold less potent than WSA236 against AB (antibacterial)” value in the assay with AB (17978 and 1605) (MIC comparison) was determined as 2 fold.

`COc1cc2cc(CNCCC3CCN(C4CCCC4)CC3)c(SCc3ccccc3)nc2c(OC)c1OC` [WSA252, N‐((2‐(benzylthio)‐6,7,8‐trimethoxyquinolin‐3‐yl)methyl)‐2‐(1‐cyclopentylpiperidin‐4‐yl)ethan‐1‐amine]: the MIC with PA 2108 (MDR) (read-out: MIC PA 2108 (MDR)) and with AB 17978 was 64 µg/mL (≈ 116 µM) each time.

Regarding `COc1cc2cc(CNCCN3CCN(C)CC3)c(SCc3ccccc3)nc2c(OC)c1OC` [WSA253, N‐((2‐(benzylthio)‐6,7,8‐trimethoxyquinolin‐3‐yl)methyl)‐2‐(4‐methylpiperazin‐1‐yl)ethan‐1‐amine], the results for the MIC in the assay on PA 2108 (MDR) (read-out: MIC PA 2108 (MDR)), with AB 17978 and with AB 1605 (MDR) were 128 µg/mL (≈ 258 µM), 128 µg/mL (≈ 258 µM) and > 128 µg/mL, respectively. Also, the “Fold improvement of IC50 for AB by trimethoxy modification” value on AB ATP synthase came out at 3 fold. The “Fold worsening of IC50 for PA by trimethoxy modification” value at PA ATP synthase is ~3 fold.

As for `CCN1CCC(CCNCc2cc3cc(Br)ccc3nc2SCc2ccccc2)CC1` [WSA254, N‐((2‐(benzylthio)‐6‐bromoquinolin‐3‐yl)methyl)‐2‐(1‐ethylpiperidin‐4‐yl)ethan‐1‐amine], the MIC was 32 µg/mL (≈ 64.2 µM) in the assay on PA 2108 (MDR) (read-out: MIC PA 2108 (MDR)); 8 to 16 µg/mL (≈ 16 to 32.1 µM) with AB (17978 and 1605); 16 µg/mL (≈ 32.1 µM) in the assay on AB 17978.

As usually defined, the IC50 is the concentration that gives 50% inhibition. Regarding `Brc1ccc2nc(SCc3ccccc3)c(CNCCC3CCN(C4CCCC4)CC3)cc2c1` [WSA255, N‐((2‐(benzylthio)‐6‐bromoquinolin‐3‐yl)methyl)‐2‐(1‐cyclopentylpiperidin‐4‐yl)ethan‐1‐amine], the MIC is 32 µg/mL (≈ 59.4 µM) in the assay with PA 2108 (MDR) (read-out: MIC PA 2108 (MDR)); 8 to 16 µg/mL (≈ 14.9 to 29.7 µM) in the assay on AB (17978 and 1605); 16 µg/mL (≈ 29.7 µM) in the assay with AB 17978. In addition, the “Fold less potent against the ETC compared to ATP synthase” value in the assay on PA ETC (PA ETC IC50 versus PA ATP synthase IC50) was “more than 7 fold”. In the assay on PA ETC (PA vesicles, dose response fit), the “PA ETC IC50” value is recorded as 1.7 µg/mL. In addition, at PA ATP synthase, the IC50 is 427 nM.

Consider `Brc1ccc2nc(SCc3ccccc3)c(CNCc3ccc(CN4CCCC4)cc3)cc2c1` [WSA256, 1‐(2‐(benzylthio)‐6‐bromoquinolin‐3‐yl)‐N‐(4‐(pyrrolidin‐1‐ylmethyl)benzyl)methanamine], for which the MIC in the assay with PA 2108 (MDR) (read-out: MIC PA 2108 (MDR)), in the assay on AB 17978 and in the assay on AB 1605 (MDR) was > 128 µg/mL each time. Besides, in the assay with PA 2108 (MDR), the “Antibacterial activity against PA (in words)” value was “inactive”. Besides, the “Antibacterial activity against AB strains (in words)” value in the assay with AB (17978 and 1605) is “inactive”.

`CN1CCN(CCNCc2cc3cc(Br)ccc3nc2SCc2ccccc2)CC1` [WSA257, N‐((2‐(benzylthio)‐6‐bromoquinolin‐3‐yl)methyl)‐2‐(4‐methylpiperazin‐1‐yl)ethan‐1‐amine]: the MIC was 16 µg/mL (≈ 33 µM) in the assay with PA 2108 (MDR) (read-out: MIC PA 2108 (MDR)); 16 µg/mL (≈ 33 µM) in the assay with PA 2108 (MDR) (read-out: MIC against MDR PA); 8 to 16 µg/mL (≈ 16.5 to 33 µM) in the assay on AB (17978 and 1605); 8 µg/mL (≈ 16.5 µM) with AB 17978; 16 µg/mL (≈ 33 µM) with AB 1605 (MDR). Further, the IC50 at PA ATP synthase was 268 nM.

As for `CCN1CCC(CCNCc2cc3cc(-c4ccccc4)ccc3nc2SCc2ccccc2)CC1` [WSA261, N‐((2‐(benzylthio)‐6‐phenylquinolin‐3‐yl)methyl)‐2‐(1‐ethylpiperidin‐4‐yl)ethan‐1‐amine], the MIC in the assay with PA 2108 (MDR) (read-out: MIC PA 2108 (MDR)) was 64 µg/mL (≈ 129 µM); in the assay on AB (17978 and 1605) it was 8 to 16 µg/mL (≈ 16.1 to 32.3 µM); in the assay on AB 17978 it was 8 µg/mL (≈ 16.1 µM); in the assay with AB 1605 (MDR), 16 µg/mL (≈ 32.3 µM).

Turning to `c1ccc(CSc2nc3ccc(-c4ccccc4)cc3cc2CNCCC2CCN(C3CCCC3)CC2)cc1` [WSA262, N‐((2‐(benzylthio)‐6‐phenylquinolin‐3‐yl)methyl)‐2‐(1‐cyclopentylpiperidin‐4‐yl)ethan‐1‐amine], the MIC in the assay with PA 2108 (MDR) (read-out: MIC PA 2108 (MDR)) is 64 µg/mL (≈ 119 µM); in the assay on AB 17978, 32 µg/mL (≈ 59.7 µM).

Regarding `c1ccc(CSc2nc3ccc(-c4ccccc4)cc3cc2CNCc2ccc(CN3CCCC3)cc2)cc1` [WSA269, 1‐(2‐(benzylthio)‐6‐phenylquinolin‐3‐yl)‐N‐(4‐(pyrrolidin‐1‐ylmethyl)benzyl)methanamine], the MIC in the assay with PA 2108 (MDR) (read-out: MIC PA 2108 (MDR)), in the assay with AB 17978 and in the assay with AB 1605 (MDR) was > 128 µg/mL each time. For the same compound, in the assay with PA 2108 (MDR), the “Antibacterial activity against PA (in words)” value is “inactive”. The “Antibacterial activity against AB strains (in words)” value in the assay on AB (17978 and 1605) was “inactive”.

`CN1CCN(CCNCc2cc3cc(-c4ccccc4)ccc3nc2SCc2ccccc2)CC1` [WSA270, N‐((2‐(benzylthio)‐6‐phenylquinolin‐3‐yl)methyl)‐2‐(4‐methylpiperazin‐1‐yl)ethan‐1‐amine]: the MIC with PA 2108 (MDR) (read-out: MIC PA 2108 (MDR)) is 32 µg/mL (≈ 66.3 µM); with AB (17978 and 1605) it was 8 to 16 µg/mL (≈ 16.6 to 33.1 µM); in the assay with AB 17978, 16 µg/mL (≈ 33.1 µM).
